Laboratory results from publication PMC9989852 (Food and chemical toxicology : an international journal …, 2022).
Where “and” joins values, the source holds several entries; their conditions need not be identical. Equal values may be shown once.

Experiments:
spleen = assay: Spleen phenotyping by flow cytometry after 28-day dermal exposure; type: in vivo, B6C3F1 mice; conditions: 28 days
Outline: (§1)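 Female B6C3F1 mice (5/group) received 25 μl/ear daily to the dorsal ears in acetone. About 24 h after the last dose, tissues went into RPMI: both auricular dLNs, half spleen and one ear pinna. Single-cell suspensions were acquired on an LSR II, with populations gated per supplemental strategy and FMO gating controls. Results are mean ± SE, n=5, by one-way ANOVA.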

kidney, spleen = assay: Kidney and spleen histopathology after 28-day dermal exposure; type: in vivo, B6C3F1 mice; conditions: 1.25–5%, 28 days, data not shown
Outline: (§2)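 Female B6C3F1 mice (5/group) received 25 μl/ear on the dorsal ear surfaces daily, with acetone as vehicle. Tissues were formalin-fixed about 24 h after the last dose: liver remainder, half spleen, right kidney and half ear pinna. Sections were paraffin-embedded, cut at 5 μm and stained with H&E. A veterinary pathologist read them per STP guideline and graded 1 (minimal) to 5 (severe) by extent.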

liver = assay: Liver histopathology after 28-day dermal exposure; type: in vivo, B6C3F1 mice; conditions: 28 days, mice affected of 5
Outline: as §2

B6C3F1 mice = assay: Organ weights and body weight after 28-day dermal exposure; type: in vivo; conditions: 28 days
[1] = PFAS concentration in serum; type: in vivo, B6C3F1 mice; conditions: dermal, 28 days
Outline: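 Serum came by cardiac puncture about 24 h after the final daily ear dose (25 μl/ear, acetone vehicle; female B6C3F1 mice). Samples underwent solid-phase extraction and LC/MS/MS. Short-chain analytes were quantified as linear isomer only; the legacy comparator was quantified as linear plus branched. Data are mean ± SE of 4–5 mice, one-way ANOVA with Dunnett's vs vehicle.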

[2] = system: auricular draining lymph nodes (dLNs); assay: Draining lymph node phenotyping by flow cytometry after 28-day dermal exposure; type: in vivo, B6C3F1 mice; conditions: 28 days
Outline: as §1

[3] = PFAS concentration in pooled urine; type: in vivo, B6C3F1 mice; conditions: 5%, dermal, 28 days; 5 pooled samples
Outline: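 Urine was caught in a weigh boat as it was excreted during CO2 euthanasia, about 24 h after the final daily ear dose (25 μl/ear, acetone vehicle; female B6C3F1 mice). The 5 mice per group were pooled, with variable volume. Samples underwent solid-phase extraction and LC/MS/MS, as linear isomer for short-chain analytes and linear plus branched for the comparator. Each group gave a single value without statistics.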

ear pinna = assay: Skin; type: in vivo, B6C3F1 mice; conditions: dermal, 28 days
Outline: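 Dosing was daily topical to both dorsal ears (25 μl/ear, acetone vehicle) in female B6C3F1 mice. Liver caudate lobe or half ear pinna was stored in RNAlater and homogenized in RLT buffer. RNA was isolated on RNeasy columns with DNase, and 1–2 μg was reverse-transcribed. TaqMan real-time PCR was read as 2−ΔΔCT vs vehicle, normalized to β-actin. Statistics: ANOVA/Dunnett's, or Kruskal-Wallis/Dunn's for unequal variance.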

O=C(O)C(F)(F)C(F)(F)C(F)(F)C(F)(F)C(F)(F)F [PFHxA, perfluorohexanoic acid]
spleen MFI of CD86 on B-cells (spleen; 2.5%): increase | spleen NK cell frequency (spleen; 2.5%): increase | spleen frequency of CD11b + Ly6C + cells (spleen; 2.5%): significant decrease | spleen MFI of CD86 on B-cells (spleen; 5%): increase | spleen frequency of CD11b + Ly6C + cells (spleen; 5%): significant decrease | microscopic observations in the kidney or the spleen (kidney, spleen): No PFPeA, PFHxA, or PFHpA-related microscopic observations | Liver: Hypertrophy, centrilobular, hepatocyte, Mild (incidence) (liver; 1.25%): 0 | Liver: Hypertrophy, centrilobular, hepatocyte, Minimal (incidence) (liver; 1.25%): 2/5 and 2 | Liver: Hypertrophy, centrilobular, hepatocyte, Mild (incidence) (liver; 2.5%): 0 | Liver: Hypertrophy, centrilobular, hepatocyte, Minimal (incidence) (liver; 2.5%): 5/5 and 5 | Liver: Hypertrophy, centrilobular, hepatocyte, Mild (incidence) (liver; 5%): 0 | Liver: Hypertrophy, centrilobular, hepatocyte, Minimal (incidence) (liver; 5%): 5/5 and 5 | body weight or overt signs of toxicity (B6C3F1 mice; 1.25–5%): no changes | Liver weight (% body weight), increase vs vehicle-treated mice (B6C3F1 mice; 5%): 9% | PFAS serum concentration vs vehicle ([1]; 2.5%): significant increase | PFAS serum concentration vs vehicle ([1]; 5%): significant increase | dLN B-cells cell number ([2]; 1.25%): 28.40 ± 6.63 × 10^5 | dLN B-cells frequency ([2]; 1.25%): 18.06 ± 2.12% | dLN CD4^+ cell number ([2]; 1.25%): 5.93 ± 0.59 × 10^6 | dLN CD4^+ frequency ([2]; 1.25%): 40.24 ± 1.70% | dLN CD8^+ cell number ([2]; 1.25%): 42.50 ± 4.15 × 10^5 | dLN CD8^+ frequency ([2]; 1.25%): 28.94 ± 1.29% | dLN CD11b+ cell number ([2]; 1.25%): 16.20 ±3.71 × 10^4 | dLN CD11b+ frequency ([2]; 1.25%): 1.04 ± 0.12% | dLN CD86 B-cells ([2]; 1.25%): 98.74 ±6.64 MFI | dLN CD86 DCs ([2]; 1.25%): 11.60 ± 1.51 MFI x 10^2 | dLN Dendritic Cells cell number ([2]; 1.25%): 29.00 ±2.99 × 10^4 | dLN Dendritic Cells frequency ([2]; 1.25%): 2.01 ± 0.22 % | dLN Eosinophils cell number ([2]; 1.25%): 96.70 ± 17.60 × 10^2 | dLN MHCII B-cells ([2]; 1.25%): 7.07 ± 0.37 MFI × 10^2 | dLN MHCII DCs ([2]; 1.25%): 57.30 ±2.79 MFI × IQ^2 | dLN NK cell number ([2]; 1.25%): 11.60 ±0.64 × 10^4 | dLN NK frequency ([2]; 1.25%): 0.82 ± 0.08% | dLN Neutrophils cell number ([2]; 1.25%): 18.80 ±5.25 × 10^2 | dLN Total Cellularity ([2]; 1.25%): 15.00 ± 1.92 × 10^6 | dLN B-cells cell number ([2]; 2.5%): 32.50 ± 3.50 × 10^5 | dLN B-cells frequency ([2]; 2.5%): 15.94 ± 0.38% | dLN CD4^+ cell number ([2]; 2.5%): 8.16 ± 0.58 × 10^6 | dLN CD4^+ frequency ([2]; 2.5%): 40.56 ± 1.03% | dLN CD8^+ cell number ([2]; 2.5%): 56.80 ± 5.72 × 10^5 | dLN CD8^+ frequency ([2]; 2.5%): 27.94 ± 0.36% | dLN CD11b+ cell number ([2]; 2.5%): 25.30 ± 2.29 × 10^4 | dLN CD11b+ frequency ([2]; 2.5%): 1.25 ± 0.04 % | dLN CD86 B-cells ([2]; 2.5%): 93.54 ± 1.71 MFI | dLN CD86 DCs ([2]; 2.5%): 13.20 ± 1.29 MFI x 10^2 | dLN Dendritic Cells cell number ([2]; 2.5%): 47.00 ± 5.39 × 10^4 | dLN Dendritic Cells frequency ([2]; 2.5%): 2.32 ± 0.14 % | dLN Eosinophils cell number ([2]; 2.5%): 140.00 ± 17.30 × 10^2 | dLN MHCII B-cells ([2]; 2.5%): 7.16 ± 0.11 MFI × 10^2 | dLN MHCII DCs ([2]; 2.5%): 63.50 ± 5.71 MFI × IQ^2 | dLN NK cell number ([2]; 2.5%): 19.50 ± 2.26 × 10^4 | dLN NK frequency ([2]; 2.5%): 0.95 ± 0.03 % | dLN Neutrophils cell number ([2]; 2.5%): 21.50 ± 1.28 × 10^2 | dLN Total Cellularity ([2]; 2.5%): 20.30 ± 1.81 × 10^6 | dLN B-cells cell number ([2]; 5%): 37.30 ± 1.54 × 10^5 | dLN B-cells frequency ([2]; 5%): 17.38 ± 0.94% | dLN CD4^+ frequency ([2]; 5%): 41.58 ± 0.62% | dLN CD8^+ cell number ([2]; 5%): 58.40 ± 4.46 × 10^5 | dLN CD8^+ frequency ([2]; 5%): 26.82 ± 0.64% | dLN CD11b+ cell number ([2]; 5%): 26.00 ± 3.54 × 10^4 | dLN CD11b+ frequency ([2]; 5%): 1.18 ± 0.11% | dLN CD86 B-cells ([2]; 5%): 101.54 ± 3.64 MFI | dLN CD86 DCs ([2]; 5%): 9.15 ± 0.71 MFI x 10^2 | dLN Dendritic Cells cell number ([2]; 5%): 35.40 ± 5.48 × 10^4 | dLN Dendritic Cells frequency ([2]; 5%): 1.60 ± 0.19% | dLN Eosinophils cell number ([2]; 5%): 142.00 ± 22.90 × 10^2 | dLN MHCII B-cells ([2]; 5%): 8.02 ± 0.64 MFI × 10^2 | dLN NK cell number ([2]; 5%): 17.70 ± 2.11 × 10^4 | dLN NK frequency ([2]; 5%): 0.80 ± 0.06% | dLN Neutrophils cell number ([2]; 5%): 16.70 ± 2.99 × 10^2 | dLN Total Cellularity ([2]; 5%): 21.70 ± 1.26 × 10^6 | urine PFAS concentration [3]: 1700 µg/mL | skin Pparδ gene expression (ear pinna; 1.25–5%): no changes | skin Flg gene expression (ear pinna; 2.5%): increased | skin Pparγ gene expression (ear pinna; 2.5%): decreased | skin Flg gene expression (ear pinna; 5%): increased | skin Lor gene expression (ear pinna; 5%): increased | skin PPARα gene expression (ear pinna; 5%): decreased | skin Pparγ gene expression (ear pinna; 5%): decreased | skin S100a8 gene expression, increase (ear pinna; 5%): 16.8 fold
